Test results: ChEMBL document CHEMBL1123406, “Synthesis and evaluation of 2,3-dihydrobenzofuran analogues of the hallucinogen 1-(2,5-dimethoxy-4-methylphenyl)-2-aminopropane: drug discrimination studies in rats” (1986)
Calls of active or inactive are those of the source. No cut-off for these calls is given here.

How the values were obtained:
Rattus norvegicus [1] = assay: Number of rats responding on LSD lever/number of rats treated at dose 10.0 mg/kg; 10/12; type: functional, organism-based; parameters: dose 10 mg/kg
How it was run: (§1)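 Male Sprague–Dawley rats (200-240 g, housed singly) trained in a two-lever operant task to discriminate ip saline from LSD tartrate 0.08 mg/kg. Reinforcement was 45 mg food pellets on an FR50 schedule, with 15-min daily training sessions. Test drugs were given 30 min before testing. A test ended at 50 responses on either lever or at 5 min; rats not completing 50 presses were scored disrupted and excluded.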

Rattus norvegicus [2] = assay: Percentage responding on LSD lever at dose 0.25 mg/kg; type: functional; how it was run: as §1
Rattus norvegicus [3] = assay: Number of rats responding on LSD lever/number of rats treated at dose 8.0 mg/kg; 6/8; type: functional, organism-based; parameters: dose 8 mg/kg; how it was run: as §1
Rattus norvegicus [4] = assay: Percentage responding on LSD lever at dose 1.0 mg/kg; type: functional; how it was run: as §1
Rattus norvegicus [5] = assay: Number of rats responding on LSD lever/number of rats treated at dose 4.0 mg/kg; 5/8; type: functional, organism-based; parameters: dose 4 mg/kg; how it was run: as §1
Rattus norvegicus [6] = assay: Percentage responding on LSD lever at dose 10.0 mg/kg; type: functional; how it was run: as §1
Rattus norvegicus [7] = assay: Percentage responding on LSD lever at dose 8.0 mg/kg; type: functional; how it was run: as §1
Rattus norvegicus [8] = assay: Number of rats responding on LSD lever/number of rats treated at dose 0.25 mg/kg; 1/8; type: functional, organism-based; parameters: dose 0.25 mg/kg; how it was run: as §1
Rattus norvegicus [9] = assay: Percentage responding on LSD lever at dose 4.0 mg/kg; type: functional; how it was run: as §1
Rattus norvegicus [10] = assay: Number of rats responding on LSD lever/number of rats treated at dose 1.0 mg/kg; 1/8; type: functional, organism-based; parameters: dose 1 mg/kg; how it was run: as §1
Rattus norvegicus [11] = species on record: Rattus norvegicus; assay: Compound was evaluated for the drug discrimination assay and the ED50 (potency) was determined; type: functional; how it was run: as §1
Rattus norvegicus [12] = assay: Percentage responding on LSD lever at dose 2.0 mg/kg; type: functional; how it was run: as §1
Rattus norvegicus [13] = assay: Percentage responding on LSD lever at dose 0.5 mg/kg; type: functional; how it was run: as §1
Rattus norvegicus [14] = assay: Percentage responding on LSD lever at dose 16.0 mg/kg; type: functional; how it was run: as §1
Rattus norvegicus [15] = assay: Percentage responding on LSD lever at dose 3.0 mg/kg; type: functional; how it was run: as §1
Rattus norvegicus [16] = assay: Number of rats responding on LSD lever/number of rats treated at dose 3.0 mg/kg; 8/10; type: functional, organism-based; parameters: dose 3 mg/kg; how it was run: as §1
Rattus norvegicus [17] = assay: Number of rats responding on LSD lever/number of rats treated at dose 0.5 mg/kg; 1/8; type: functional, organism-based; parameters: dose 0.5 mg/kg; how it was run: as §1
Rattus norvegicus [18] = assay: Number of rats responding on LSD lever/number of rats treated at dose 4.0 mg/kg; 8/8; type: functional, organism-based; parameters: dose 4 mg/kg; how it was run: as §1
Rattus norvegicus [19] = assay: Number of rats responding on LSD lever/number of rats treated at dose 2.0 mg/kg; 6/8; type: functional, organism-based; parameters: dose 2 mg/kg; how it was run: as §1
Rattus norvegicus [20] = assay: Number of rats responding on LSD lever/number of rats treated at dose 1.0 mg/kg; 4/8; type: functional, organism-based; parameters: dose 1 mg/kg; how it was run: as §1

COc1cc2c(cc1CC(C)N)OCC2 (stereo not drawn)
Activity (Rattus norvegicus [1]): Active | Responding (Rattus norvegicus [2]): 13% | Activity (Rattus norvegicus [3]): Weak activity | Responding (Rattus norvegicus [4]): 13% | Activity (Rattus norvegicus [5]): Weak activity | Responding (Rattus norvegicus [6]): 83% | Responding (Rattus norvegicus [7]): 75% | Activity (Rattus norvegicus [8]): inactive | Responding (Rattus norvegicus [9]): 63% | Activity (Rattus norvegicus [10]): inactive | ED50 (Rattus norvegicus [11]): 2.12 mg/kg

COc1cc2c(cc1CC(C)N)OC(C)C2 (stereo not drawn)
Responding (Rattus norvegicus [12]): 0% | Responding (Rattus norvegicus [7]): 63% | Responding (Rattus norvegicus [9]): 38% | Responding (Rattus norvegicus [13]): 0% | Responding (Rattus norvegicus [14]): 88% | ED50 (Rattus norvegicus [11]): 5.5 mg/kg

COc1cc2c(cc1CC(C)N)OCO2 (stereo not drawn)
Responding (Rattus norvegicus [4]): 50% | Responding (Rattus norvegicus [12]): 75% | Responding (Rattus norvegicus [15]): 80% | Activity (Rattus norvegicus [16]): Active | Activity (Rattus norvegicus [17]): inactive | Activity (Rattus norvegicus [18]): Active | Responding (Rattus norvegicus [9]): 100% | Responding (Rattus norvegicus [13]): 13% | ED50 (Rattus norvegicus [11]): 1.71 mg/kg | Activity (Rattus norvegicus [19]): Weak activity | Activity (Rattus norvegicus [20]): Weak activity
